Measured values from ChEMBL document CHEMBL1250511, “Discovery of pyridazinopyridinones as potent and selective p38 mitogen-activated protein kinase inhibitors” (J Med Chem, 2010).

How the values were obtained:
[1] = Antiinflammatory activity in human whole blood cells assessed as inhibition of TNF-alpha-induced IL8 production after 16 to 18 hrs; format: functional, cell-based
How it was run: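 Heparinized blood from healthy, nonmedicated volunteers (final 50% in RPMI 1640/10% human AB serum) was preincubated 1 h at 37 °C, 5% CO2 with ten-point compound titrations. It was then stimulated with TNFα (final 1 nM) overnight (16-18 h). Plasma IL-8 was measured by MSD ECL sandwich immunoassay.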

[2] = tested on: THP-1; assay: Antiinflammatory activity in human THP1 cells assessed as inhibition of LPS-induced TNFalpha production after 3 hrs; format: functional, cell-based; conditions: THP-1, 3 h
How it was run: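 THP-1 cells (1.5 × 10^6/mL in RPMI 1640, 10% heat-inactivated FBS, 30 μM βME) given 3-fold serial DMSO dilutions of compound, then LPS. Incubation 3 h at 37 °C, 5% CO2. Secreted TNFα measured in medium by MSD electrochemiluminescence. Results expressed as percent of control relative to DMSO (HI) and no-LPS (LO) wells.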

[3] = target: Mitogen-activated protein kinase 14 (Homo sapiens, UniProt Q16539); assay: Inhibition of p38alpha MAP kinase
Mitogen-activated protein kinase 14, sequence (Q16539 whole entry): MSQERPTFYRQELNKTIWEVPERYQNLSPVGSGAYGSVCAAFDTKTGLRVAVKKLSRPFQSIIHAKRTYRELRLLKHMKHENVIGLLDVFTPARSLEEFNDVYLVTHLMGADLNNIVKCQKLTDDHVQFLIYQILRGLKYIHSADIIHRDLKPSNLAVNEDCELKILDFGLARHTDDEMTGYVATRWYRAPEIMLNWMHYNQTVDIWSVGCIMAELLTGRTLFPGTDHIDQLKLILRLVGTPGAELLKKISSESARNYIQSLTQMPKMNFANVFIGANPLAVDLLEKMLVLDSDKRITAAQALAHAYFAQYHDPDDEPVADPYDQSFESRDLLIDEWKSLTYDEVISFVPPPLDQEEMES

[4] = tested on: Rattus norvegicus; assay: Antiinflammatory activity in po dosed Lewis rat assessed as inhibition of LPS-induced TNFalpha production administered 1 hrs prior to LPS challenge after 90 mins
[5] = species: Rattus norvegicus; assay: Antiarthritic activity in Lewis rat assessed as reduction in collagen-induced paw swelling; format: functional
How it was run: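 Arthritis induced by intradermal porcine type II collagen emulsified 1:1 in incomplete Freund's adjuvant. Animals were grouped at disease onset (10-12 days post-immunization) and dosed orally once daily for 7 days. Paw diameter was measured daily on days 0-7. Area under the paw-swelling curve gave percent inhibition versus vehicle.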

[6] = Half life in Sprague-Dawley rat at 2 mg/kg, iv; format: ADME, organism-based; design: dose 2 mg/kg, route intravenous; conditions: in vivo
How it was run: (§1)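 Single iv dose of 2.0 mg/kg, formulated in DMSO.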

[7] = Clearance in Sprague-Dawley rat at 2 mg/kg, iv; format: ADME, organism-based; design: dose 2 mg/kg, route intravenous; conditions: in vivo; how it was run: as §1
[8] = Oral bioavailability in Sprague-Dawley rat at 2 mg/kg; format: ADME, organism-based; conditions: in vivo
[9] = AUC in Sprague-Dawley rat at 2 mg/kg, po; format: ADME, organism-based; design: dose 2 mg/kg, route oral; conditions: plasma
[10] = Volume of distribution at steady state in Sprague-Dawley rat at 2 mg/kg, iv; format: ADME, organism-based; design: dose 2 mg/kg, route intravenous; conditions: in vivo, read-out: Vdss; how it was run: as §1

| SMILES | IC50 [1] [nM] | IC50 [2] [nM] | IC50 [3] [nM] | other results |
| --- | --- | --- | --- | --- |
| CNC(=O)c1ccc(C)c(-c2cc3cnnc(-c4ccc(F)cc4F)c3n(C)c2=O)c1 | 30 | 24.3 | – | – |
| Cn1c(=O)c(Nc2ccc(F)cn2)cc2cnnc(-c3ccc(F)cc3F)c21 | > 2500 | > 2500 | – | – |
| Cn1c(=O)c(-c2cc(C(=O)NC3CC3)ccc2Cl)cc2cnnc(-c3ccc(F)cc3F)c21 | 8.3 | 6.3 | 2.6 | – |
| Cc1ccc(C(N)=O)cc1-c1cc2cnnc(-c3ccc(F)cc3F)c2n(C)c1=O | 21.3 | 19.3 | 2.7 | – |
| Cn1c(=O)c(Cc2ccc(F)cc2)cc2cnnc(-c3ccc(F)cc3F)c21 | 697 | 197 | 55.8 | – |
| Cn1c(=O)c(Oc2ccc(F)cc2F)cc2cnnc(-c3ccc(F)cc3F)c21 | 70.5 | 107 | – | – |
| Cc1cnc(C(=O)NC2CC2)cc1-c1cc2cnnc(-c3ccc(F)cc3F)c2n(C)c1=O | 63.3 | 80.5 | 14.5 | – |
| Cn1c(=O)c(Nc2ncc(F)cc2F)cc2cnnc(-c3ccc(F)cc3F)c21 | > 2500 | 982 | – | – |
| Cn1c(=O)c(Nc2ccc(F)cc2)cc2cnnc(-c3ccc(F)cc3F)c21 | 61.9 | 13.7 | – | – |
| Cc1ccc(C(=O)NC2CC2)cc1-c1cc2cnnc(-c3ccc(F)cc3F)c2n(C)c1=O | 1.8 | 2.1 | 2.7 | ED50 [4]: 0.06 mg/kg; ED50 [5]: 0.03 mg/kg; half-life [6]: 3.06 h; clearance [7]: 3.83 mL/min/kg; bioavailability [8]: 86%; AUC [9]: 7630 ng·h/mL; Vd [10]: 1.04 L/kg |
| Cn1c(=O)c(Cc2ccc(F)cc2F)cc2cnnc(-c3ccc(F)cc3F)c21 | 213 | 49 | 6.1 | – |
| Cc1ccc(C(=O)O)cc1-c1cc2cnnc(-c3ccc(F)cc3F)c2n(C)c1=O | > 2500 | > 2500 | > 1000 | – |
| Cc1c(F)cc(C(=O)NC2CC2)cc1-c1cc2cnnc(-c3ccc(F)cc3F)c2n(C)c1=O | 1.6 | 1.1 | 1.4 | half-life [6]: 4.66 h; bioavailability [8]: 55%; AUC [9]: 6740 ng·h/mL; Vd [10]: 1.19 L/kg |
| Cn1c(=O)c(Nc2ccc(F)cc2F)cc2cnnc(-c3ccc(F)cc3F)c21 | 11.7 | 4.5 | 0.9 | – |
| CN(c1ccc(F)cc1)c1cc2cnnc(-c3ccc(F)cc3F)c2n(C)c1=O | 1240 | 1140 | 299 | – |
| Cc1ccc(C(=O)NC2(C)CC2)cc1-c1cc2cnnc(-c3ccc(F)cc3F)c2n(C)c1=O | 27.4 | 14.5 | 3.1 | – |
| Cn1c(=O)c(Oc2ccc(F)cc2)cc2cnnc(-c3ccc(F)cc3F)c21 | 227 | 235 | 78 | – |
